Activity calls are given as the source filed them. The rule behind the calls is not given here.
How the values were obtained:
HeLa = experiment: Inhibition of HIV1 gp120 binding to CD4 assessed as inhibition of CD4 expressing human HeLa cells by MAGI assay; format: cell-based; conditions: Human immunodeficiency virus 1
How it was run: (§1)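 MAGI assay: HeLa-CD4+ beta-gal cells seeded at 15 × 10³ per well, infected with HIV-1 HXB2 with or without inhibitor in the presence of DEAE-dextran. Two days after infection, cells fixed in 1% formaldehyde/0.2% glutaraldehyde in PBS. Stained with ferro/ferricyanide (4 mM each), 2 mM MgCl₂ and 0.4 mg/mL X-Gal. Blue cells counted by light microscopy.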

[1] = system: Human immunodeficiency virus 1; experiment: Antiviral activity against HIV1 assessed as reduction in infection; format: functional; how it was run: as §1
[2] = Cmax in Wistar rat at 10 mg/kg, po; format: ADME, organism-based; parameters: dose 10 mg/kg, route oral; conditions: in vivo
How it was run: (§2)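 Conscious male Wistar rats (275 ± 20 g, n = 5 per route) with jugular vein cannula implanted 24 h before dosing. Given 1 mg/kg IV bolus or 10 mg/kg by oral gavage, dissolved in water. Heparinized blood sampled at several times up to 24 h. Plasma separated by centrifugation (4000 g, 5 min, 4 °C), stored at −70 °C. Parameters from noncompartmental analysis.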

[3] = Cmax in Wistar rat at 1 mg/kg, iv; format: ADME, organism-based; parameters: dose 1 mg/kg, route intravenous; conditions: in vivo; how it was run: as §2
[4] = Tmax in Wistar rat at 10 mg/kg, po; format: ADME, organism-based; parameters: dose 10 mg/kg, route oral; conditions: in vivo; how it was run: as §2
[5] = Tmax in Wistar rat at 1 mg/kg, iv; format: ADME, organism-based; parameters: dose 1 mg/kg, route intravenous; conditions: in vivo; how it was run: as §2
Rattus norvegicus [6] = experiment: AUC in Wistar rat at 10 mg/kg, po; format: ADME, organism-based, Plasma; parameters: dose 10 mg/kg, route oral; conditions: in vivo; how it was run: as §2
Rattus norvegicus [7] = experiment: Volume of distribution at steady state in Wistar rat at 10 mg/kg, po; format: ADME, organism-based; parameters: dose 10 mg/kg, route oral; conditions: in vivo; how it was run: as §2
[8] = Half life in Wistar rat at 10 mg/kg, po; format: ADME, organism-based; parameters: dose 10 mg/kg, route oral; conditions: in vivo; how it was run: as §2
[9] = Oral bioavailability in Wistar rat at 10 mg/kg; format: ADME, organism-based; conditions: in vivo; how it was run: as §2

N=C(N)NCCCC1NC(=O)CCCCCC(=O)NC(Cc2ccc(O)cc2)CN(CC(N)=O)C1=O (stereo unspecified)
inhibition (HeLa): inactive

N=C(N)NCCCC1NC(=O)CCCCCC(=O)NC(Cc2ccccc2)CN(CC(N)=O)C1=O (stereo unspecified)
inhibition (HeLa): Active | inhibition (INH) [1]: 80% | Cmax [2]: 866 ng/mL | Cmax [3]: 102 ng/mL | Tmax [4]: 18 min | Tmax [5]: 5 min | AUC (Rattus norvegicus [6]): 21770 ng·min/mL | Vdss (Rattus norvegicus [7]): 0.6 L/kg | half-life [8]: 73 min | bioavailability [9]: 10%
